The values that follow come from ChEMBL document CHEMBL4425094, “Novel Benzo[a]quinolizidine Analogs Induce Cancer Cell Death through Paraptosis and Apoptosis” (J Med Chem, 2016).

SMILES strings stand for the structures. The source made the active and inactive calls. The calls are words filed in the database; no cut-off is given here.

The test system of one assay is MDA-MB-231. The assay is described as follows: Cytotoxicity against human MDA-MB-231 cells assessed as cell growth inhibition after 24 hrs by MTT assay. Format: functional, cell-based. As to conditions: MDA-MB-231, 24 h. Put shortly: (§1)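 Cells seeded 24 h in RPMI 1640 + 10% FBS. RWPE-1 was kept in K-SFM with bovine pituitary extract and EGF. Cells then exposed to compounds for 24 h at 37 °C, 5% CO2, with DMSO vehicle and docetaxel as positive control. MTT added for 4 h, absorbance read at 570 nm. Triplicate runs, IC50 reported as mean of three experiments.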
(In general: Tetrazolium dyes change colour on reduction, which living cells bring about.)

Another assay relates to K562. The assay can be described thus: Cytotoxicity against human K562 cells assessed as cell growth inhibition after 24 hrs by MTT assay. Format: functional, cell-based. As to conditions: K562, 24 h. The gist of the method: as §1
Assay [1] deals with PC-3. The assay is described as follows: Cytotoxicity against human PC3 cells assessed as cell growth inhibition after 24 hrs by MTT assay. As to conditions: PC-3, 24 h. Type of assay: functional, cell-based. Put shortly:
as §1

The subject of assay [2] is PC-3. The assay is described as follows: Induction of morphological changes in human PC3 cells assessed as formation of massive cytoplasmic vacuoles at 1 uM after 12 hrs by confocal microscopic analysis. Type of assay: functional, cell-based.
In assay [3] the test system is PC-3. The assay is described as follows: Induction of cell cycle arrest in human PC3 cells assessed as accumulation in G0/G1 phase at 0.5 uM after 24 hrs by […]propidium iodide based flow cytometric analysis (reference value: 43.5 to 62.5 %). Type of assay: functional. Background: Flow cytometry measures light scatter and fluorescence of single cells or particles in a stream.

Assay [4] deals with PC-3. The assay can be described thus: Induction of cell cycle arrest in human PC3 cells assessed as accumulation in S phase at 0.5 uM after 24 hrs by […]propidium iodide based flow cytometric analysis (reference value: 21 to 31.6 %). Format: functional.
The test system of assay [5] is PC-3. The assay is described as follows: Induction of cell cycle arrest in human PC3 cells assessed as accumulation in S phase at 2 uM after 24 hrs by […]propidium iodide based flow cytometric analysis (reference value: 21 to 31.6 %). Type of assay: functional.
The subject of assay [6] is PC-3. The assay is described as follows: Induction of apoptosis in human PC3 cells assessed as viable cells at 0.5 uM after 24 hrs by Annexin V-FITC/propidium iodide based flow cytometric analysis (reference value: 95.4 %). As to conditions: PC-3, 24 h, read-out: Activity. Format: functional. The gist of the method: (§2)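 PC3 cells exposed to 0.5, 1 or 2 μM for 24 h, then stained with Annexin V-FITC and PI and analyzed by FACSCalibur flow cytometry. Populations assigned as necrotic (Annexin V−/PI+), late apoptotic (double positive), normal (Annexin V−/PI−) and early apoptotic (Annexin V+/PI−). DMSO vehicle control.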

Assay [7] deals with PC-3. The assay can be described thus: Induction of apoptosis in human PC3 cells assessed as necrotic cells at 0.5 uM after 24 hrs by Annexin V-FITC/propidium iodide based flow cytometric analysis (reference value: 1.1 %). Format: functional. The gist of the method:
as §2

Assay [8] relates to PC-3. The assay is described as follows: Induction of apoptosis in human PC3 cells assessed as early apoptotic cells at 2 uM after 24 hrs by Annexin V-FITC/propidium iodide based flow cytometric analysis (reference value: 2.3 %). Format: functional. The gist of the method:
as §2

Assay [9] has as its system PC-3. The assay is described as follows: Induction of ER stress in human PC3 cells assessed as upregulation of CHOP after 24 hrs by Western blot analysis. Format: functional, cell-based. Put shortly:
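PC3 cells in RPMI 1640 with 10% FBS, treated with compound for timed intervals. DMSO vehicle control. Lysis in RIPA buffer, 40 μg protein per lane on SDS-PAGE, transfer to nitrocellulose. Primary antibodies overnight at 4 °C, HRP-secondary 45 min, ECL detection. GAPDH or β-actin used as loading control.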
In general terms: In western blotting, separated proteins are transferred to a membrane and probed.

The subject of assay [10] is PC-3. The assay is described as follows: Induction of vacuolization in human PC3 cells in presence of AcT-D after 24 hrs by phase-contrast microscopic analysis. Format: functional, cell-based. The gist of the method: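 PC3 cells pretreated with 10 μM actinomycin D or 5 μM cycloheximide, then treated with agent for 24 h. Vacuolization imaged by phase-contrast microscopy; viability by MTT.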

For assay [11], the system named is PC-3. The assay is described as follows: Cytotoxicity in human PC3 cells assessed as reduction in cell viability after 24 hrs in presence of CHX by MTT assay. Type of assay: functional, cell-based. The gist of the method:
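PC3 cells pretreated with 10 μM actinomycin D or 5 μM cycloheximide, then treated with compound for 24 h. Viability by MTT at 570 nm. Vacuolation imaged by phase-contrast microscopy.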

Assay [12] deals with PC-3. The assay is described as follows: Induction of fusion of autophagosomes with lysosomes in human PC3 cells transfected with mRFP-GFP-LC3 at 1 uM after 8 hrs by fluorescence microscopic analysis. Format: functional, cell-based. The gist of the method:
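PC3 cells transfected with an mRFP-GFP-LC3 reporter plasmid, then treated 8 h with 1 μM test agent or 0.5 μM rapamycin (autophagy inducer). Imaged by confocal fluorescence microscopy: yellow puncta (overlapping red/green) scored as autophagosomes, red-only puncta as autolysosomes, since GFP is quenched in acidic lysosomes.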

The subject of assay [13] is PC-3. The assay can be described thus: Cytotoxicity against human PC3 cells transfected with LC3-targeting siRNA assessed as reduction in cell viability at 1 uM after 24 hrs by Western blot analysis. Type of assay: functional, cell-based. Put shortly: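 PC3 cells plated at 20−30% confluence and transfected 24 h later with 50 nM LC3-targeting or scramble siRNA. After 48 h, cells were exposed to 1 μM compound for a further 24 h. Read-out by Western blot and phase-contrast imaging.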

The test system of assay [14] is PC-3M. The assay can be described thus: Antitumor activity against human PC3M-lluc-C6 cells xenografted in athymic Balb/c mouse assessed as tumor growth inhibition at 15 mg/kg, ip administered every 2 days for 18 days. Format: functional. As to conditions: read-out: TGI.
Assay [15] concerns PC-3M. The assay is described as follows: Antitumor activity against human PC3M-lluc-C6 cells xenografted in athymic Balb/c mouse assessed as tumor weight at 15 mg/kg, ip administered every 2 days for 18 days (reference value: 0.71 +/- 0.06 g). Type of assay: functional.
Assay [16] relates to PC-3M. The assay is described as follows: Antitumor activity against human PC3M-lluc-C6 cells xenografted in athymic Balb/c mouse assessed as decrease in tumor burden by measuring photon intensity at 15 mg/kg, ip measured on day 9 by bioluminescence method (reference value: 6.501 x 10^9 photons/s/cm2). Type of assay: functional.
Assay [17] has as its system PC-3. The assay is described as follows: Growth inhibition of human PC3 cells at IC30 in presence of bortezomib by MTT assay. Type of assay: functional, cell-based. Put shortly:
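PC3 cells incubated with increasing concentrations of compound combined with a second agent (bortezomib or partner compound). Viability determined, combination index calculated: CI < 1 synergism, = 1 additive, > 1 antagonism.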

Assay [18] relates to PC-3M. The assay can be described thus: Induction of immature autophagy i in human PC3M-lluc-C6 cells xenografted in athymic Balb/c mouse assessed as increase in p62 protein levels at 15 mg/kg, ip administered every 2 days for 18 days by Western blot and immunohistochemical staining method. Format: functional, organism-based. Put shortly:
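Male athymic BALB/c-nu mice (6 weeks) carried subcutaneous right-flank PC3M-luc-C6 xenografts (5 × 10^6 cells). At ~0.1 cm3 they were grouped (n = 5) and given 15 mg/kg i.p. suspension every 2 days; placebo and docetaxel 15 mg/kg were controls. Tumors were analyzed by Western blot and by immunohistochemistry (anti-LC3 1:800, anti-p62 1:500, overnight 4 °C, HRP/DAB, hematoxylin counterstain).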

The test system of assay [19] is PC-3M. The assay is described as follows: Induction of ER stress i in human PC3M-lluc-C6 cells xenografted in athymic Balb/c mouse assessed as increase in GRP78 protein levels at 15 mg/kg, ip administered every 2 days for 18 days by Western blot and immunohistochemical staining method. Format: functional, organism-based. The gist of the method: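 Tumor tissue from PC3M-luc-C6 xenografts in BALB/c-nu mice dosed 15 mg/kg i.p. every 2 days. GRP78 measured by Western blot and by immunohistochemistry (anti-GRP78 1:500 overnight at 4 °C, HRP/DAB, hematoxylin counterstain).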

Turning to `Cc1cc(C)cc(COc2cc3c(cc2OCc2cc(C)cc(C)c2)[C@@H]2C[C@H](O)C[C@@H](C)N2CC3)c1` (racemic), the IC50 came to 820 nM in the assay with MDA-MB-231, 1440 nM with K562 and 660 nM in the assay on PC-3 [1]. The outcome with PC-3 [2], in the assay with PC-3 [9], with PC-3M [18] and in the assay on PC-3M [19] was Active. The Activity with PC-3 [3] is recorded as 63.8 - 70.2%; in the assay on PC-3 [4], 16.1 - 21.3%; in the assay on PC-3 [5], 6.38 - 9.05%; in the assay with PC-3 [7], 1%; in the assay on PC-3 [8] it was 20.5%; in the assay with PC-3M [15], 0.42 g. Moreover, in the assay on PC-3M [16], the Activity was found to be 2.45 ×10⁹ /s/cm2. Further, in the assay on PC-3 [6], the viability at 0.5 µM was found to be 95.3%. Further, the outcome in the assay with PC-3 [10], with PC-3 [11], in the assay with PC-3 [12] and in the assay on PC-3 [13] was inactive. The inhibition in vivo at 15 mg/kg in the assay on PC-3M [14] turned out to be 40.5%. Moreover, the “growth inhibition (GI)” value in the assay on PC-3 [17] is “Active”.

The IC50 is the concentration that inhibits the measured activity by half.
